These results are taken from ChEMBL document CHEMBL4715734, “Discovery of the Potent and Selective M1 PAM-Agonist N-[(3R,4S)-3-Hydroxytetrahydro-2H-pyran-4-yl]-5-methyl-4-[4-(1,3-thiazol-4-yl)benzyl]pyridine-2-carboxamide (PF-06767832): Evaluation of Efficacy and Cholinergic Side Effects” (J Med Chem, 2016).

Values after ≈ are worked out from the molar mass of the structure shown. Active and inactive are the calls of the source. No cut-off for these calls is given here.

In series [1] the target is T1, Muscarinic acetylcholine receptor M1 (Homo sapiens) (UniProt P11229).
T1 sequence (whole entry): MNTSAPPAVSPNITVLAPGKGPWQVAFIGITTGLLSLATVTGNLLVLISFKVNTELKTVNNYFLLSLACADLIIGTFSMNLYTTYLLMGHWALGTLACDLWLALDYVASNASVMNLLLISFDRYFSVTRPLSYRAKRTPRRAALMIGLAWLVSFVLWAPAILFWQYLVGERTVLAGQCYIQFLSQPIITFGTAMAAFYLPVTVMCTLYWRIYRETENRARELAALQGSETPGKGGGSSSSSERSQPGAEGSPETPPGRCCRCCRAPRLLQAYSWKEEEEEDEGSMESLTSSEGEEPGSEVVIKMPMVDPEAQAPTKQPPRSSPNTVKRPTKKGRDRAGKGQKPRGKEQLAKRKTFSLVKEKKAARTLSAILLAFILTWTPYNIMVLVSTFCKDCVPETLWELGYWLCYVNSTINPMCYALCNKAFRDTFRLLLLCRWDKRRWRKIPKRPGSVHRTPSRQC
Kind of series: Binding affinity to muscarinic M1 receptor (unknown origin) assessed as recruitment of beta-arrestin by Path Hunter assay. Format: cell-based. The note with it: CHO, filed as positive allosteric modulator.

The nature of series [2]: fCmax in dog at 0.3 mg/kg, po measured after 4 hrs using spray-dried dispersion formulation. Format: ADME, organism-based, Canis lupus familiaris. The note with it: in vivo. In outline:
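Dogs from the crossover cardiovascular telemetry study (N=4), dosed orally at 0.3, 1 and 3 mg/kg; unbound Cmax extrapolated from 4 h post-dose in-life plasma samples.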

For series [3], the target named is T1, Muscarinic acetylcholine receptor M1 (Homo sapiens). Nature of the series: Binding affinity to muscarinic M1 receptor (unknown origin) assessed as recruitment of beta-arrestin by measuring binding constant by Path Hunter assay. Format: cell-based. The note with it: CHO, filed as positive allosteric modulator.
Series [4] can be described thus: Toxicity in dog at 1 mg/kg, po using spray-dried dispersion formulation. Particulars: in vivo. Format: organism-based, Canis lupus familiaris.
Series [5] in a line: Unbound plasma concentration in […] in Sprague-Dawley rat model at 1 mg/kg, sc measured after 1.67 hrs. Format: ADME, organism-based. Particulars: in vivo. An outline of the steps: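 Randomly selected animals (N=2/dose) at the end of the rat PPI study, T = 1.67 h. Dosed subcutaneously as a suspension in 0.5% methylcellulose in water. Plasma and brain concentrations were averaged.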

Series [6] is described as follows: Unbound brain concentration in amphetamine-induced C57BL/6J mouse model of hyperlocomotion at 3.2 mg/kg, sc measured after 1 hr. Format: ADME, organism-based. Particulars: in vivo. In outline: (§1)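 Satellite PK animals from the mouse aLMA study, N=2/dose. Dosed subcutaneously with a solution in 5/15/80 DMSO/Solutol/water. Plasma and brain were sampled at T = 1 h.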

Series [7] is described as follows: Clearance in rat at 1 mg/kg, iv administered as single bolus dose. Format: ADME, organism-based. The note with it: in vivo.
A short description of series [8]: Toxicity in dog assessed as induction of soft stool at 45 mg/kg, po using spray-dried dispersion formulation measured after 45 mins. Type of series: organism-based, Canis lupus familiaris. The note with it: in vivo, 0.75 h.
The nature of series [9]: Toxicity in male Beagle dog assessed as increase in maximum systolic left ventricular pressure at 3 mg/kg, po observed up to 9 hrs post last dose by telemetry. Type of series: organism-based, Canis lupus familiaris. Particulars: in vivo. An outline of the steps:
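Crossover telemetry study in dogs at three oral doses (0.3, 1 and 3 mg/kg), N=4. Endpoints were blood pressure, maximum systolic left ventricular pressure, LV +dP/dt max, activity, heart rate, and RR, QT and QTc intervals, followed up to 9 h post dose.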

The nature of series [10]: Aqueous solubility of compound at pH 6.5. Type of series: physicochemical. Particulars: buffer.
A short description of series [11]: Toxicity in dog assessed as induction of watery feces at 5 mg/kg, po using spray-dried dispersion formulation. Format: organism-based, Canis lupus familiaris. The note with it: in vivo.
Series [12] in a line: Partial agonist activity at muscarinic M2/M3 receptor in Hartley guinea pig ileum assessed as stimulation of contraction in presence of mAChR antagonist atropine. Type of series: tissue-based, Cavia porcellus. An outline of the steps: (§2)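 Agonist mode used a guinea pig ileum tissue bath with the compound applied alone. Concentration–response curves were run with or without the non-selective muscarinic antagonist atropine. Contraction was expressed relative to the maximal carbachol response.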

In series [13] the target is Muscarinic acetylcholine receptor M3 (Homo sapiens, UniProt P20309). Nature of the series: Positive allosteric modulation of muscarinic M3 receptor (unknown origin) assessed as increase in ACh-induced displacement of [3H]-NMS from M2 receptor. In outline: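 Cell lines expressing M2 or M3 were used for [3H]NMS binding. Inhibition of binding by ACh was measured in the presence of fixed compound concentrations of 10, 3, 1, 0.3, 0.1 and 0 µM.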
(In general: In a radioligand displacement assay an active substance lowers the binding of a labelled ligand.)

Series [14] can be described thus: fAUC (0 to 24 hrs) in dog at 15 mg/kg, po using spray-dried dispersion formulation. Format: ADME, organism-based, Canis lupus familiaris. The note with it: in vivo.
The target of series [15] is T2, Muscarinic acetylcholine receptor M5 (Homo sapiens, UniProt P08912).
T2 sequence (P08912 whole entry): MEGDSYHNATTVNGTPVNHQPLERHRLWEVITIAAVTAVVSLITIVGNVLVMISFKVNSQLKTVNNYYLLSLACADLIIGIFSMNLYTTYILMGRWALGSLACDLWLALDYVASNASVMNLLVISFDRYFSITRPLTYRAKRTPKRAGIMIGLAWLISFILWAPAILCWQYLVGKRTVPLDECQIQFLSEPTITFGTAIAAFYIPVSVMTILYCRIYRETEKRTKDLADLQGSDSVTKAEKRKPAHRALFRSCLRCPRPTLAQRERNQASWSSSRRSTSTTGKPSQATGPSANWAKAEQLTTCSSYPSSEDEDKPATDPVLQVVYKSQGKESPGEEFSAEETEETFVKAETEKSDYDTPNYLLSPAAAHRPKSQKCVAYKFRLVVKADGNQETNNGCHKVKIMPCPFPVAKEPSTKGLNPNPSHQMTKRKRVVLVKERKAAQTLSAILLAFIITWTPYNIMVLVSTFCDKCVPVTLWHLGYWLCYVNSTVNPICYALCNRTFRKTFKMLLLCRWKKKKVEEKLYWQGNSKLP
Nature of the series: Agonist activity at human recombinant muscarinic M5 receptor stably expressed in CHO cells assessed as increase in intracellular calcium level up to 10 uM incubated for 10 mins by Fluo-8AM dye based FLIPR TETRA method. Format: cell-based.

Series [16] in a line: Unbound plasma concentration in amphetamine-induced C57BL/6J mouse model of hyperlocomotion at 3.2 mg/kg, sc measured after 1 hr. Type of series: ADME, organism-based. The note with it: in vivo. In outline: as §1
The subject of a further series is Rattus norvegicus. Nature of the series: Reversal of amphetamine-induced prepulse inhibition in Sprague-Dawley rat at 1 mg/kg, sc administered 30 min before testing followed by administration of amphetamine 15 mins prior to testing. Format: functional, organism-based. An outline of the steps:
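In rats with amphetamine-disrupted prepulse inhibition, the compound was dosed sc as a suspension in 0.5% methylcellulose in water. Startle reflex and PPI alone were also assessed, and the analysis used the collapsed data set. Plasma and brain levels were taken from randomly chosen animals (N=2/dose) at the end of the study (1.67 h).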

The nature of series [17]: Unbound brain concentration in scopolamine-induced Wistar rat model at 0.1 mg/kg, po measured after 1 hr. Format: ADME, organism-based. The note with it: in vivo.
In the next series the test system is Mus musculus. Nature of the series: In vivo positive allosteric modulation of muscarinic M1 receptor in CD-1 mouse assessed as increase in ACh-induced IP-1 levels in […] tissue administered subcutaneously measured after 2 hrs by HTRF assay. Format: functional, organism-based. An outline of the steps: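 Mice were dosed subcutaneously with a solution in 5/15/80 DMSO/Solutol/water across a 0.1–10 mg/kg dose series. IP1 accumulation in striatum was measured over a 2 h treatment and expressed as fold increase over baseline for each animal. Compound levels were measured in striatal tissue at 2 h (N=5/dose), and unbound brain concentration was derived from these.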
A general note: In TR-FRET formats the signal depends on donor and acceptor labels being close together.

A short description of series [18]: Partial agonist activity at muscarinic M2/M3 receptor in Hartley guinea pig ileum assessed as stimulation of contraction relative to carbachol. Format: tissue-based, Cavia porcellus. In outline: as §2

Muscarinic acetylcholine receptor M3, sequence (P20309 whole entry): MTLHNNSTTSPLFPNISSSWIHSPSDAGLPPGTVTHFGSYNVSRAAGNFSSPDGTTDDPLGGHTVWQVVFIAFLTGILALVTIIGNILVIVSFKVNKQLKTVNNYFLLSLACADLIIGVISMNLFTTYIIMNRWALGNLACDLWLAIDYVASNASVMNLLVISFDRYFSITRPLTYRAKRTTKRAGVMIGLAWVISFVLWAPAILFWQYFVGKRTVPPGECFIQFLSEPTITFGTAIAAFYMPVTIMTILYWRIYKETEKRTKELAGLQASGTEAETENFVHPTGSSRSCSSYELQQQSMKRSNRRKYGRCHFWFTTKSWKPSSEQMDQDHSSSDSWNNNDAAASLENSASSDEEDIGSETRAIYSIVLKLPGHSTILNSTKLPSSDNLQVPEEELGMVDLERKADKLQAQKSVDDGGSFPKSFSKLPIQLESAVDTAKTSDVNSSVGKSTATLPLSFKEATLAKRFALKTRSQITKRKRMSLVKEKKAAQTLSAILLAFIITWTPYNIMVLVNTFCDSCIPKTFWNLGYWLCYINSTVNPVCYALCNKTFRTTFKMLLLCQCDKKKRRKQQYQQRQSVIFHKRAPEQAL

For orientation: clearance means a measure of how efficiently the substance is removed, as volume per time. A lower clearance goes with inefficient removal. Usually solubility stands for the concentration that dissolves in the medium under given conditions. Read a low solubility as little dissolved substance. For orientation: Emax means the size of the effect at its maximum, as opposed to the concentration needed. As for `Cc1cnc(C(=O)N[C@H]2CCOC[C@@H]2O)cc1Cc1ccc(-c2cscn2)cc1`, the Ka in [1] came out at 20 µM. In series [2], this molecule displayed a fCmax of 41 nM. Moreover, the Kb in series [3] is 5 µM. Further, the Activity result in series [4] is listed as “Non-Toxic”; in [8] it was “Toxic”; in series [9], “Toxic”; in series [11] it was “Toxic”; in [12] it was “Not Active”; in series [13] it was “Not Active”. Besides, the values for the Activity result (in series [15]; in the series with Mus musculus) were “Not Active” and “Dose-dependent effect”, respectively. The “Cp(f)” value in series [5] was 45.6 nM; in series [16], 255 nM. Besides, the “Drug uptake(free)” value came to 85.2 nM in [6] and 0.31 nM in series [17]. In addition, the clearance in series [7] is 3.29 mL/min/kg. Further, the solubility in series [10] amounted to 2.7 µg/mL (≈ 6.59 µM). In series [14], this molecule yielded a fAUC of 7.765 µM·h. For the same molecule, in the series on Rattus norvegicus, the result was Active. Moreover, in series [18], the Emax stood at 77%.
